# The source made the active and inactive calls. The calls are words filed in the database; no cut-off is given here. Peptide text beside a SMILES is read from it. * marks the point of attachment. Cbz = O=C(OCc1ccccc1)*; Boc = CC(C)(C)OC(=O)*
# T1: Prostaglandin G/H synthase 1 (Ovis aries, UniProt P05979)
# T1 sequence (P05979 whole entry): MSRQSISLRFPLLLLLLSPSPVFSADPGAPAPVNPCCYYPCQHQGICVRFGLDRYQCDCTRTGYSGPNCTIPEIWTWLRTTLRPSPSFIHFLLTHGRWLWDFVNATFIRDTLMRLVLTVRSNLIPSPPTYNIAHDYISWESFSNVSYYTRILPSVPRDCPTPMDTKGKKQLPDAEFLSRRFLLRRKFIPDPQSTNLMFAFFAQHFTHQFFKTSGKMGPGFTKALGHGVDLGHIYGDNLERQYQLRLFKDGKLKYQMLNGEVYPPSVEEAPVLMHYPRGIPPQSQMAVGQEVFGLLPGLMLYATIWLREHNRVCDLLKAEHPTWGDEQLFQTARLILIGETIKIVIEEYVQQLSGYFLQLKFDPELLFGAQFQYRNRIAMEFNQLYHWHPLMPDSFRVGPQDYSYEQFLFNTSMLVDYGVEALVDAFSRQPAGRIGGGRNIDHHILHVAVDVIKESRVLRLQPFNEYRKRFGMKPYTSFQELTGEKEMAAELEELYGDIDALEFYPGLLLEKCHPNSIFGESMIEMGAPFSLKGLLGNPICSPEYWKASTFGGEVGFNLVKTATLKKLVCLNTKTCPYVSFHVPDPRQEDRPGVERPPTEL
# T2: Prostaglandin G/H synthase 2 (Homo sapiens, UniProt P35354)
# T2 sequence (P35354 whole entry): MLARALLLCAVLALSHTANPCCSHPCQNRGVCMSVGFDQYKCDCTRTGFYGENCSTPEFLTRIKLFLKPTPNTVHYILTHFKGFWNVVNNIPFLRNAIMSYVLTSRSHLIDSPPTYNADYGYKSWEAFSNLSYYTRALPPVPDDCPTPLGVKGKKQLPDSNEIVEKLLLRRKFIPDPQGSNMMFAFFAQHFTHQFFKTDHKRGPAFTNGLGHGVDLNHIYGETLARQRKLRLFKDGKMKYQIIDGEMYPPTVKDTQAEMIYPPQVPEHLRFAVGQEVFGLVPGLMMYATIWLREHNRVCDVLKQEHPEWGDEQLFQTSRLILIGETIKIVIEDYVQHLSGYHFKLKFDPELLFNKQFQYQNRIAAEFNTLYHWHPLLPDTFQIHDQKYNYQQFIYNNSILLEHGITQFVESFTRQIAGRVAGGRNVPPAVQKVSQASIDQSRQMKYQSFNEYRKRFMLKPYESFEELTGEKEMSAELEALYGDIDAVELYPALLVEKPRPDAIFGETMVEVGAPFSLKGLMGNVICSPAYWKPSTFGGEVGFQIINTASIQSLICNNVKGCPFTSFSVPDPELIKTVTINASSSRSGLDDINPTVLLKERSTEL
# Experiments:
# Rattus norvegicus [1] = assay: Analgesic activity in Wistar rat model of acetic-acid-induced writhing assessed as inhibition of writhing numbers at 5 to 10 mg/kg, ip preincubated for 30 mins followed by acetic acid induction and measured for 30 mins relative to control; format: functional
# Procedure, shortened: (§1)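 Male Wistar rats (250-300 g) in groups of 5. Writhing (abdominal contraction, trunk twisting, hind-leg extension) was induced by intraperitoneal acetic acid, and writhes were counted. Test doses were 5 and 10 mg/kg, with a vehicle control and indomethacin 10 mg/kg as reference. Data are mean±SEM (n=5), analysed by one-way ANOVA with Tukey's test (p<.05 vs control).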
# [2] = target: T1, Prostaglandin G/H synthase 1; assay: Inhibition of ovine COX-1 assessed as reduction in prostaglandin production preincubated for 10 mins followed by arachidonic acid addition and measured after 2 mins by EIA method
# Rattus norvegicus [3] = assay: Analgesic activity in Wistar rat model of formalin-induced hyperalgesia assessed as reduction in number of formalin-evoked paw flinching during neurogenic phase at 10 mg/kg preincubated for 30 mins followed by formalin treatment and measured during first 5 mins post formalin injection relative to control; format: functional
# Procedure, shortened: (§2)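 Formalin paw test in male Wistar rats (250-300 g), 5 per group. Flinching was counted separately in the neurogenic and inflammatory phases. Modulator studies used pre-treatment with substance P, L-NAME or L-arginine (NO precursor) in three groups each. Data are mean±SEM (n=5), analysed by one-way ANOVA with Tukey's test (p<.05 vs control).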
# [4] = target: Prostaglandin G/H synthase 1 (Homo sapiens, UniProt P23219); assay: Inhibition of COX-1 in human whole blood assessed as reduction in calcium ionophore A23187-stimulated thromboxane B2 production by measuring thromboxane B2 level at 1 uM preincubated for 60 mins followed by calcium ionophore A23187 stimulation and measured after 30 mins by ELISA (reference value: 1.4 ng/mL); format: tissue-based; conditions: 0.5 h
# Chain of Prostaglandin G/H synthase 1 (Homo sapiens, UniProt P23219) (P23219 whole entry): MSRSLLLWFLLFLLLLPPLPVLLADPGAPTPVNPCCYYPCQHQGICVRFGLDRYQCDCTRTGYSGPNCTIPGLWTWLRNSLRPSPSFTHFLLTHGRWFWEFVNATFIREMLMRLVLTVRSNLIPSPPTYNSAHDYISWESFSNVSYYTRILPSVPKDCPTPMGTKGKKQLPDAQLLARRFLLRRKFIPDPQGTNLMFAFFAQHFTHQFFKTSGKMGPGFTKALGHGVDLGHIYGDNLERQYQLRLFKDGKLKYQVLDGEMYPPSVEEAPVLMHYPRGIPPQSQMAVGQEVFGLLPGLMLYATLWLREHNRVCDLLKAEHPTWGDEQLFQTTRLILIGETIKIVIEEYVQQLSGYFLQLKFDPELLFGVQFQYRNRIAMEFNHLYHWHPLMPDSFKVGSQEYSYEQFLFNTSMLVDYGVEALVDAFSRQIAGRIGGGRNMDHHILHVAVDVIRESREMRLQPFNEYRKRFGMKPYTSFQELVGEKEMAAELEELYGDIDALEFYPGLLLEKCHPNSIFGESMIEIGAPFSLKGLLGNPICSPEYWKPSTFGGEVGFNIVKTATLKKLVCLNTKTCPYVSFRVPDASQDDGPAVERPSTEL
# Procedure, shortened: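 Human whole blood stimulated with calcium ionophore to drive COX-1, with thromboxane B2 formation measured. The test concentration was 1 μM, and indomethacin 1 μM served as reference.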
# Rattus norvegicus [5] = assay: Analgesic activity in Wistar rat model of acetic-acid-induced writhing assessed as inhibition of writhing numbers at 10 mg/kg, ip preincubated for 30 mins followed by acetic acid induction and measured for 30 mins; format: functional, organism-based; procedure, shortened: as §1
# Rattus norvegicus [6] = assay: Analgesic activity in Wistar rat model of formalin-induced hyperalgesia assessed as reduction in number of formalin-evoked paw flinching during inflammatory phase at 10 mg/kg preincubated for 30 mins followed by formalin treatment and measured after 15 to 30 mins relative to control; format: functional; procedure, shortened: as §2
# Rattus norvegicus [7] = assay: Anti-inflammatory activity in Wistar rat assessed as inhibition of carrageenan-induced paw edema at 10 mg/kg, ip preincubated for 1 hr followed by carrageenan challenge and measured for 6 hrs; format: functional, organism-based
# Procedure, shortened: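 Carrageenan-induced paw inflammation in male Wistar rats (250-300 g), three groups of 5 animals. Data are mean±SEM (n=5), analysed by one-way ANOVA with Tukey's multiple range test (p<.05 vs control).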
# [8] = Drug metabolism in Wistar rat assessed as (S)-1-(2-((S)-2-aminopropanamido)acetyl)pyrrolidine-2-carboxylic acid formation at 10 mg/kg, ip measured after 6 hrs by LC-MS analysis; format: ADME, organism-based; conditions: in vivo
# Procedure, shortened: (§3)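 Blood serum was taken from treated rats at 30, 60, 90 and 120 min. Proteins were removed by centrifugation, and the supernatants were analysed by LC-MS with HRMS identification of peptide fragments. Breakdown was assessed up to 6 h.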
# [9] = Drug metabolism in Wistar rat assessed as 2-((S)-2-((S)-1-(2-aminoacetyl)pyrrolidine-2-carboxamido)propanamido)acetic acid formation at 10 mg/kg, ip measured after 6 hrs by LC-MS analysis; format: ADME, organism-based; conditions: in vivo; procedure, shortened: as §3
# [10] = target: T2, Prostaglandin G/H synthase 2; assay: Substrate activity at COX-2 (unknown origin) in DMSO-d6 assessed as chemical shift of NH protons of glycine residues by 1H NMR analysis; format: ADME
# [11] = Drug metabolism in Wistar rat assessed as (S)-2-((S)-1-(2-((S)-2-aminopropanamido)acetyl)pyrrolidine-2-carboxamido)propanoic acid formation at 10 mg/kg, ip measured after 6 hrs by LC-MS analysis; format: ADME, organism-based; conditions: in vivo; procedure, shortened: as §3
# Rattus norvegicus [12] = assay: (§4) Analgesic activity in Wistar rat model of formalin-induced hyperalgesia assessed as reduction in number of formalin-evoked paw flinching during inflammatory phase at 10 mg/kg administered intraperitoneally 30 mins after substance P injection followed by formalin induction after 30 mins and measured after 15 to 30 mins post formalin injection; format: functional, organism-based; procedure, shortened: as §2
# [13] = Acute toxicity in Wistar rat assessed as induction of morphological lesions in liver at 2000 mg/kg, po measured after 14 days by histological analysis; format: organism-based; conditions: in vivo, 336 h
# Procedure, shortened: (§5)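 Acute oral toxicity per OECD guideline: rats fasted 4 h, then vehicle or single dose of 50, 300 or 2000 mg kg^-1; three rats per group. Animals observed for 14 days; one animal from the high-dose group and one control then sacrificed for tissue histology examined for lesions. Male Wistar rats, 250-300 g.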
# Rattus norvegicus [14] = assay: as §4, with “neurogenic” for “inflammatory”, “NOS inhibitor L-NAME” for “substance P”, “during first 5” for “after 15 to 30”; format: functional, organism-based; procedure, shortened: as §2
# [15] = Drug metabolism in Wistar rat assessed as methyl 2-((S)-2-((S)-1-(2-aminoacetyl)pyrrolidine-2-carboxamido)propanamido)acetate formation at 10 mg/kg, ip measured after 6 hrs by LC-MS analysis; format: ADME, organism-based; conditions: in vivo; procedure, shortened: as §3
# Rattus norvegicus [16] = assay: as §4, with “neurogenic” for “inflammatory”, “during first 5” for “after 15 to 30”; format: functional, organism-based; procedure, shortened: as §2
# Rattus norvegicus [17] = assay: as §4, with “nitric oxide precursor L-arginine” for “substance P”; format: functional, organism-based; procedure, shortened: as §2
# [18] = Drug metabolism in Wistar rat assessed as 2-((S)-2-((S)-1-(2-((S)-2-aminopropanamido)acetyl)pyrrolidine-2-carboxamido)propanamido)acetic acid formation at 10 mg/kg, ip measured after 6 hrs by LC-MS analysis; format: ADME, organism-based; conditions: in vivo; procedure, shortened: as §3
# [19] = Acute toxicity in Wistar rat assessed as induction of morphological lesions in myocardium at 2000 mg/kg, po measured after 14 days by histological analysis; format: organism-based; conditions: in vivo, 336 h; procedure, shortened: as §5
# Rattus norvegicus [20] = assay: as §4, with “NOS inhibitor L-NAME” for “substance P”; format: functional, organism-based; procedure, shortened: as §2
# Rattus norvegicus [21] = assay: as §4, with “neurogenic” for “inflammatory”, “nitric oxide precursor L-arginine” for “substance P”, “during first 5” for “after 15 to 30”; format: functional, organism-based; procedure, shortened: as §2
# [22] = Acute toxicity in Wistar rat assessed as induction of morphological lesions in kidney at 2000 mg/kg, po measured after 14 days by histological analysis; format: organism-based; conditions: in vivo, 336 h; procedure, shortened: as §5
# [23] = target: T2, Prostaglandin G/H synthase 2; assay: Substrate activity at COX-2 (unknown origin) in DMSO-d6 assessed as chemical shift of NH protons of alanine residues by 1H NMR analysis; format: ADME
# [24] = substrate: CCCCC/C=C\C/C=C\C/C=C\C/C=C\CCCC(=O)O; assay: (§6) Substrate activity at COX-2 (unknown origin) in pH 7.5 HEPES buffer assessed as enzyme-mediated test compound metabolism by measuring Km by LC-MS analysis; format: ADME, Homo sapiens
# [25] = substrate: COC(=O)CNC(=O)[C@H](C)NC(=O)[C@@H]1CCCN1C(=O)CNC(=O)[C@H](C)N; assay: as §6; format: ADME, Homo sapiens
molecule,measurement,setting,value
COC(=O)CNC(=O)[C@H](CCSC)NC(=O)[C@H](Cc1ccccc1)NC(=O)[C@@H]1CCCN1C(=O)OC(C)(C)C (Boc-PFMG-OMe),Activity,Rattus norvegicus [1],Active
same,IC50,[2],50 µM
COc1ccc2c(c1)c(CC(=O)O)c(C)n2C(=O)c1ccc(Cl)cc1 [INDOMETHACIN],Activity,Rattus norvegicus [3],inactive
same,Activity,[4],0.7 ng/mL
same,Activity,Rattus norvegicus [5],Active
same,Activity,Rattus norvegicus [6],Active
same,Activity,Rattus norvegicus [7],Active
COC(=O)CNC(=O)[C@H](Cc1ccccc1)NC(=O)[C@@H]1CCCN1C(=O)[C@H](Cc1ccccc1)NC(=O)[C@H](C)NC(=O)OCc1ccccc1 (Cbz-AFPFG-OMe),Activity,Rattus norvegicus [1],Active
same,IC50,[2],600 µM
COC(=O)[C@H](Cc1ccccc1)NC(=O)[C@@H]1CCCN1C(=O)CNC(=O)[C@H](CCSC)NC(=O)OCc1ccccc1 (Cbz-MGPF-OMe),Activity,Rattus norvegicus [1],Active
same,IC50,[2],0.5 µM
COC(=O)CNC(=O)[C@H](C)NC(=O)[C@@H]1CCCN1C(=O)CNC(=O)[C@H](C)N (H-AGPAG-OMe),Drug metabolism,[8],Metabolite_Detected
same,Drug metabolism,[9],Metabolite_Detected
same,Activity,[10],Active
same,Activity,Rattus norvegicus [3],56%
same,Activity,[4],1.2 ng/mL
same,Drug metabolism,[11],Metabolite_Detected
same,Activity,Rattus norvegicus [6],80%
same,Activity,Rattus norvegicus [12],inactive
same,Activity,[13],Non-Toxic
same,Activity,Rattus norvegicus [14],Active
same,Activity,Rattus norvegicus [1],80%
same,Drug metabolism,[15],Metabolite_Detected
same,Activity,Rattus norvegicus [16],inactive
same,Activity,Rattus norvegicus [17],inactive
same,Drug metabolism,[18],Metabolite_Detected
same,Activity,[19],Non-Toxic
same,Activity,Rattus norvegicus [7],Active
same,Activity,Rattus norvegicus [20],Active
same,Activity,Rattus norvegicus [21],inactive
same,Activity,[22],Non-Toxic
same,Activity,[23],Active
COC(=O)CNC(=O)[C@H](C)NC(=O)[C@@H]1CCCN1C(=O)CNC(=O)[C@H](C)NC(=O)OCc1ccccc1 (Cbz-AGPAG-OMe),Activity,Rattus norvegicus [1],80%
Prostaglandin G/H synthase 2 (Homo sapiens) (protein) MLARALLLCAVLALSHTANPCCSHPCQNRGVCMSVGFDQYKCDCTRTGFYGENCSTPEFLTRIKLFLKPTPNTVHYILTHFKGFWNVVNNIPFLRNAIMSYVLTSRSHLIDSPPTYNADYGYKSWEAFSNLSYYTRALPPVPDDCPTPLGVKGKKQLPDSNEIVEKLLLRRKFIPDPQGSNMMFAFFAQHFTHQFFKTDHKRGPAFTNGLGHGVDLNHIYGETLARQRKLRLFKDGKMKYQIIDGEMYPPTVKDTQAEMIYPPQVPEHLRFAVGQEVFGLVPGLMMYATIWLREHNRVCDVLKQEHPEWGDEQLFQTSRLILIGETIKIVIEDYVQHLSGYHFKLKFDPELLFNKQFQYQNRIAAEFNTLYHWHPLLPDTFQIHDQKYNYQQFIYNNSILLEHGITQFVESFTRQIAGRVAGGRNVPPAVQKVSQASIDQSRQMKYQSFNEYRKRFMLKPYESFEELTGEKEMSAELEALYGDIDAVELYPALLVEKPRPDAIFGETMVEVGAPFSLKGLMGNVICSPAYWKPSTFGGEVGFQIINTASIQSLICNNVKGCPFTSFSVPDPELIKTVTINASSSRSGLDDINPTVLLKERSTEL,Km,[24],210 µM
same,kcat,[24],200 s⁻¹
same,kcat/Km,[24],950000 M⁻¹ s⁻¹
same,Km,[25],21 µM
same,kcat,[25],13.2 s⁻¹
same,kcat/Km,[25],630000 M⁻¹ s⁻¹

# Source: ChEMBL document CHEMBL4364282, “Engineered Substrate for Cyclooxygenase-2: A Pentapeptide Isoconformational to Arachidonic Acid for Managing Inflammation” (J Med Chem, 2019)
